Measurements taken from paper PMC7127161 (Bioorganic & Medicinal Chemistry, 2014).

Tests used:
HIV-1 (NL4.3) = assay: Anti-HIV-1 activity; type: cell-based; conditions: MT-4 cells
influenza virus A (H3N2) = type: cell-based
influenza virus B = type: cell-based
HSV-2 = assay: Antiviral activity against HSV-2 in HEL cell cultures; type: cell-based; conditions: at 100 μM
[1] = test system: respiratory syncytial virus (RSV); assay: Antiviral activity against RSV in HeLa cell cultures; type: cell-based; conditions: at 100 μM
Sindbis virus = assay: Antiviral activity against Sindbis virus in Vero cell cultures; type: cell-based; conditions: at 100 μM
Reverse transcriptase = assay: Activity against reverse transcriptase; type: biochemical; conditions: data not shown
feline herpesvirus = assay: Antiviral activity against feline herpesvirus in CrFK cell cultures; type: cell-based; conditions: at 100 μM
[2] = test system: vesicular stomatitis virus (VSV); type: cell-based
[3] = test system: herpes simplex virus type 1 (HSV-1); assay: Antiviral activity against HSV-1 in HEL cell cultures; type: cell-based; conditions: at 100 μM
influenza virus A (H1N1) = type: cell-based
parainfluenza virus-3 = assay: Antiviral activity against parainfluenza virus-3 in Vero cell cultures; type: cell-based; conditions: at 100 μM
vaccinia virus = type: cell-based
Punta Toro virus = assay: Antiviral activity against Punta Toro virus in Vero cell cultures; type: cell-based; conditions: at 100 μM
feline corona virus = assay: Antiviral activity against feline corona virus in CrFK cell cultures; type: cell-based; conditions: at 100 μM
reovirus-1 = assay: Antiviral activity against reovirus-1 in Vero cell cultures; type: cell-based; conditions: at 100 μM
Coxsackie virus B4 = assay: Antiviral activity against Coxsackie virus B4 in HeLa cell cultures; type: cell-based; conditions: at 100 μM
CEM cells = assay: Cytostatic properties in human T-lymphocyte; type: cell-based; conditions: concentration required to reduce CEM cell proliferation by 50%
Method in brief: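 Cytostatic assay: (5–7.5) × 104 CEM cells per well with test compound. Cells proliferate 72 h at 37 °C in humidified, CO2-controlled air, then are counted in a Coulter counter. The 50% value is the concentration that inhibits cell proliferation by 50%.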

HIV-1(IIIB) = assay: Anti-HIV-1 activity; type: cell-based; conditions: CEM cells, HIV-1 and HIV-2
Method in brief: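 CEM cells (~3 × 10^5 cells/mL) infected with HIV-1(IIIB) at 100 CCID50 per mL, with dilutions of test compound. Incubated 4–5 days at 37 °C in humidified, CO2-controlled air. Giant (syncytium) cell formation scored under the microscope. EC50 is the concentration that inhibits HIV-induced cytopathic effect by 50%.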

`CCCCCOC(=O)[C@H](C)NP(=O)(Oc1ccccc1)O[C@@H]1CC[C@H](O)[C@H]1CO` (stereo partly drawn) [Compound 17b, (1R,2R,3S)-3-Hydroxy-2-(hydroxymethyl)cyclopentyl-1-O-phenyl-(pentoxy-L-alaninyl)-phosphate] was tested. Which “antiviral activity against HIV-1 and HIV-2 in MT-4 cell cultures (in words)” value (HIV-1 (NL4.3)) did it give?
The value was “devoid of any significant antiviral activity”.

What does the source list for `OC[C@H]1[C@H](O)CC[C@@H]1O` [Compound 15, 2-hydroxymethyl-3-hydroxycyclopentanol]?
activity against influenza virus A (H3N2) (influenza virus A (H3N2)): did not show any measurable activity; activity against influenza virus B (influenza virus B): did not show any measurable activity; activity against HSV-2 (HSV-2): did not show any measurable activity; activity against respiratory syncytial virus (RSV) [1]: did not show any measurable activity; activity against Sindbis virus (Sindbis virus): did not show any measurable activity; activity against reverse transcriptase (Reverse transcriptase): inactive; activity against feline herpesvirus (feline herpesvirus): did not show any measurable activity; activity against vesicular stomatitis virus (VSV) [2]: did not show any measurable activity; activity against herpes simplex virus type 1 (HSV-1) [3]: did not show any measurable activity; activity against influenza virus A (H1N1) (influenza virus A (H1N1)): did not show any measurable activity; activity against parainfluenza virus-3 (parainfluenza virus-3): did not show any measurable activity; activity against vaccinia virus (vaccinia virus): did not show any measurable activity; antiviral activity against HIV-1 and HIV-2 in MT-4 cell cultures (in words) (HIV-1 (NL4.3)): confirmed at low micromolar concentrations; activity against Punta Toro virus (Punta Toro virus): did not show any measurable activity; activity against feline corona virus (feline corona virus): did not show any measurable activity; activity against reovirus-1 (reovirus-1): did not show any measurable activity; activity against Coxsackie virus B4 (Coxsackie virus B4): did not show any measurable activity

`C[C@H](NP(=O)(Oc1cccc2ccccc12)O[C@@H]1CC[C@H](O)[C@H]1CO)C(=O)OCC(C)(C)C` (stereo partly drawn) [Compound 17a, (1R,2R,3S)-3-Hydroxy-2-(hydroxymethyl)cyclopentyl-1-O-naphthyl-(neopentyl-L-alaninyl)-phosphate] was tested. Which “antiviral activity against HIV-1 and HIV-2 in MT-4 cell cultures (in words)” value (HIV-1 (NL4.3)) did it give?
Its value is “devoid of any significant antiviral activity”.

Which CC50 (CEM cells) does the source give for “(3S,4R)-3-(Benzyloxycarbonyl)-4-(benzyloxycarbonylmethyl)cyclopentenol [Compound 11]” here?
Its CC50 is 110 ± 4.2 µM.

And the “anti-HIV-1 or anti-HIV-2 activity (in words)” value (HIV-1(IIIB))?
Its value is “not active”.

How did the CC50 (CEM cells) turn out when “(1R,2S,3S)-3-(Benzyloxycarbonyl)-2-(benzyloxycarbonylmethyl)cyclopentanol [Compound 13]” was run?
The CC50 was 94 ± 4.2 µM.

What about the “activity against reverse transcriptase” value (Reverse transcriptase) of the same compound?
The value was “inactive”.

For `OC[C@H]1CC(O)C[C@@H]1O` (stereo partly drawn) [Compound 14, (3S,4R)-3-hydroxy-4-hydroxymethyl cyclopentanol], which “anti-HIV-1 or anti-HIV-2 activity (in words)” value (HIV-1(IIIB)) is on record?
The value was “not active”.
